{"source": "paper PMC6133078", "about": "(European Journal of Drug Metabolism and Pharmacokinetics, 2018)", "key": {"xenograft": {"tested_on": "xenograft", "settings": "xenograft mice model; preliminary studies; cited from earlier work"}, "[1]": {"experiment": "Stability tests of puquitinib in human plasma QC samples", "type": "physicochemical", "settings": "in words", "in_short": "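Plasma QC samples (3.00, 250.00, 400.00 ng/mL) were tested three ways: extracted samples at room temperature for about 72 h; three freeze (−80 °C) and thaw (room temperature) cycles within a month, analysed in triplicate; and storage at −80 °C for 1 month. Quantified by HPLC–MS/MS against same-day calibration; accuracy given as RE%.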"}, "[2]": {"tested_on": "several cancer cell lines, such as lung, breast, ovarian, colon, prostate cancer, leukemia, lymphoma and osteosarcoma", "settings": "according to the data in vitro; cited from earlier work"}}, "note": "Where a name gives a salt, the structure may show the parent alone."}
{"smiles": "c1cnc2ccc(Nc3nc(NC4CC4)c4nc[nH]c4n3)cc2c1", "note": "[puquitinib, Puquitinib mesylate]", "values": [{"measurement": "antitumor efficacy", "setting": "xenograft", "result": "clear antitumor efficacy"}, {"measurement": "stability during short-term, freeze and thaw and long-term tests", "setting": "[1]", "result": "good stability"}, {"measurement": "IC50", "setting": "[2]", "result": "500 to 2000", "unit": "nM"}]}
